{"source": "paper PMC9253162", "about": "(Bioactive Materials, 2022)", "key": {"E. coli (ATCC-25922)": {"system": "E. coli (ATCC-25922)", "assay": "MIC, turbidity-based broth dilution assay", "assay_type": "cell-based, Escherichia coli", "details": "2–7 × 10^5 CFU/mL, 37 °C, 190 rpm, 16 h", "outline": "(§1)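 Turbidity-based broth dilution at 2–7 × 10^5 CFU/mL, shaken at 190 rpm and 37 °C for 16 h, with Polymyxin-B as positive control. For the selectivity index (HC50/MIC), hemolysis was measured on mouse red blood cells. Triton X-100 set 100% lysis, and RBCs in PBS gave the background that was subtracted. HC50 was taken as the concentration causing 50% hemolysis.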"}, "[1]": {"system": "P. aeruginosa (ATCC-27853)", "assay": "MIC, turbidity-based broth dilution assay", "assay_type": "cell-based, Pseudomonas aeruginosa", "details": "2–7 × 10^5 CFU/mL, 37 °C, 190 rpm, 16 h", "outline": "as §1"}}}
{"substance": "Polymyxin-B", "values": [{"measurement": "Minimum Inhibitory Concentration E. coli", "setting": "E. coli (ATCC-25922)", "result": "<0.5", "unit": "µg/mL"}, {"measurement": "Minimum Inhibitory Concentration P. aeruginosa", "setting": "[1]", "result": 1.0, "unit": "µg/mL"}]}
